The source of these data is ChEMBL document CHEMBL2331521, “Biologically active withanolides from Withania coagulans” (J Nat Prod, 2013).

Series [1] can be described thus: Inhibition of TNFalpha-induced NFkappaB (unknown origin) activation expressed in HEK293 cells after 6 hrs by luciferase reporter gene assay. The class given is cell-based. The conditions noted are these: Homo sapiens, HEK293, 6 h. The method, boiled down:
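HEK293 cells stably transfected with luciferase reporter under multiple NF-κB response elements, seeded 2 × 10^4/well, grown 48 h in DMEM/10% FBS/2 mM glutamine. Medium replaced; cells given test substances plus human recombinant TNF-α 2 ng/mL (0.14 nM) for 6 h, lysed, frozen −80 °C overnight, luciferase luminescence read. Percent inhibition; IC50 from dilution series (top 20 μM), each tested three times, curve-fitted.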
A general note: In a reporter assay the amount or activity of a reporter protein is the signal.

A short description of series [2]: Cytotoxicity against human HEK293 cells assessed as cell survival at 20 uM by SRB assay. The settings on record: read-out: Survival. It is filed as cell-based. The method in brief: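 293/NFκB-luc cells seeded 2 × 10^4/well and grown 48 h. Run in parallel with the reporter assay: fresh medium, samples plus TNF-α 2 ng/mL for 6 h. Fixed with 20% TCA at 4 °C for 30 min, stained with 0.4% SRB in 1% acetic acid for 30 min at room temperature. Dye solubilised in 10 mM Tris base (pH 10), OD read at 515 nm, percent survival calculated.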
(The SRB assay estimates cell density from bound dye.)

Series [3] relates to HEK293. The series can be described thus: Inhibition of TNFalpha-induced NFkappaB (unknown origin) activation expressed in HEK293 cells at 20 uM after 6 hrs by luciferase reporter gene assay. The class given is cell-based. The settings on record: Homo sapiens. The method, boiled down:
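HEK293 cells stably carrying an NF-κB response element–luciferase construct (hygromycin-selected). Seeded 2 × 10^4/well in DMEM with 10% FBS, antibiotics and 2 mM L-glutamine, grown 48 h. Fresh medium, then samples with recombinant human TNF-α 2 ng/mL (0.14 nM) for 6 h. Cells lysed, frozen overnight at −80 °C, luciferase luminescence read, percent inhibition calculated. TPCK positive control.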

Series [4] has as its system RAW264.7. Kind of series: Cancer chemopreventive activity in mouse RAW264.7 cells assessed as inhibition of LPS-induced nitric oxide production at 20 ug/mL treated 30 mins before LPS challenge measured after 20 hrs by Griess reagent assay. Background: Griess reagent forms a coloured azo dye with nitrite.
A short description of series [5]: Cytotoxicity against mouse RAW264.7 cells assessed as cell survival at 20 ug/mL by SRB assay. The class given is cell-based. The conditions noted are these: read-out: Survival. The method in brief: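 RAW 264.7 cells run under the NO assay conditions (30 min sample pretreatment, then 1 μg/mL LPS for 20 h). Cells fixed with 10% TCA and stained with 0.4% SRB in 1% acetic acid. Bound dye dissolved in 10 mM Tris and OD read at 515 nm.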

The test system of series [6] is RAW264.7. The series can be described thus: Cancer chemopreventive activity in mouse RAW264.7 cells assessed as inhibition of LPS-induced nitric oxide production treated 30 mins before LPS challenge measured after 20 hrs by Griess reagent assay.
The test system of series [7] is HEK293. Kind of series: Cytotoxicity against human HEK293 cells assessed as cell survival by SRB assay. The class given is cell-based. The method, boiled down: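 293/NFκB-luc cells (HEK293 stably carrying NF-κB-response-element luciferase reporter) seeded 2 × 10^4/well, grown 48 h in DMEM/10% FBS; treated with samples plus TNF-α 2 ng/mL (0.14 nM) for 6 h. Then TCA-fixed (20%, 4 °C, 30 min), stained 0.4% SRB in 1% acetic acid, dye solubilized in 10 mM Tris base pH 10; OD 515 nm; percent survival at 20 μM.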

Structures are written as SMILES. pIC50: −log10 of the molar value.

A word on the pIC50: it is the negative decadic logarithm of the IC50, by convention in mol/L. For orientation: inhibition means how much of the control response was suppressed. Take `CC1=C(CO)C(=O)O[C@@H]([C@](C)(O)[C@@]2(O)CC=C3[C@@H]4CC=C5CC=CC(=O)[C@]5(C)[C@H]4CC[C@@]32C)C1` [WITHACOAGULIN H]: the values for the pIC50 in series [1] and in series [6] were 5.30 and 5.51, respectively. In addition, the viability at 20 µM in series [2] was determined as 90.3%. In addition, the inhibition in series [3] amounted to 98.3%. For the same compound, the inhibition at 20 µg/mL in series [4] worked out at 100%. The viability at 20 ug/mL in series [5] was found to be 70.4%.
In series [1], `Cc1ccc(S(=O)(=O)/C=C/C#N)cc1` gave a pIC50 of 5.30.
As for `CC1=C(C)C(=O)O[C@@H]([C@](C)(O)[C@]2(O)CC[C@@]3(O)[C@@H]4CC=C5CC=CC(=O)[C@]5(C)[C@H]4CC[C@]23C)C1` [WITHANOLIDE F], the pIC50 in series [1] was 5.24; in series [6] it was 4.96. Besides, in series [2], the viability at 20 µM came out at 100%. In series [3], this compound gave an inhibition of 90.8%. In addition, the inhibition at 20 µg/mL in series [4] worked out at 84.6%. In addition, in series [5], the viability at 20 ug/mL amounted to 100%.
`CC1=C(CO)C(=O)O[C@@H]([C@](C)(O)[C@H]2CC[C@@]3(O)[C@@H]4CC=C5CC=CC(=O)[C@]5(C)[C@H]4CC[C@]23C)C1` gave a pIC50 in series [1] of 5.15. The viability at 20 µM in series [2] amounted to 100%. The inhibition in series [3] stood at 92.8%. Besides, the inhibition at 20 µg/mL in series [4] was 31.4%. For the same compound, in series [5], the viability at 20 ug/mL was found to be 100%.
Take `Cc1ccc(S(=O)(=O)N[C@@H](Cc2ccccc2)C(=O)CCl)cc1` [TPCK]: the pIC50 in series [1] was 4.97; in series [7], 5.42.
On to `CC1=C(CO)C(=O)O[C@@H]([C@](C)(O)[C@H]2CC=C3[C@@H]4CC=C5CC=CC(=O)[C@]5(C)[C@H]4CC[C@@]32C)C1`, for which the pIC50 in series [1] is 4.91; in series [6], 4.42. Besides, in series [2], the viability at 20 µM is 48.3%. This compound also returned an inhibition in series [3] of 88.6%. In series [4], the inhibition at 20 µg/mL was 76.3%. Also, the viability at 20 ug/mL in series [5] is 100%.
`CC1=C(C)C(=O)O[C@@H]([C@](C)(O)C2=CC[C@@]3(O)[C@@H]4CC=C5CC=CC(=O)[C@]5(C)[C@H]4CC[C@]23C)C1`: the values for the pIC50 in series [1] and in series [6] were 5.24 and 4.98, respectively. For the same compound, the viability at 20 µM in series [2] was found to be 100%. The compound also showed an inhibition in series [3] of 90.2%. In series [4], the inhibition at 20 µg/mL worked out at 69.1%. In addition, in series [5], the viability at 20 ug/mL was 100%.
As for `CC1=C(C)C(=O)O[C@@H]([C@](C)(O)[C@H]2CC[C@@]3(O)[C@@H]4CC=C5CC=CC(=O)[C@]5(C)[C@H]4CC[C@]23C)C1`, the values for the pIC50 in series [1] and in series [6] were 4.91 and 4.43, respectively. The viability at 20 µM in series [2] was 71.9%. Also, the inhibition in series [3] was determined as 86.9%. Also, in series [4], the inhibition at 20 µg/mL was 88.5%. In addition, the viability at 20 ug/mL in series [5] came to 100%.
Turning to `CC1=C(CO)C(=O)O[C@@H]([C@](C)(O)[C@@]2(O)CC[C@H]3[C@@H]4CC=C5CC=CC(=O)[C@]5(C)[C@H]4CC[C@@]32C)C1` [WITHACOAGULIN G], the figures for the pIC50 in series [1] and in series [6] were 4.93 and 5.72, respectively. In addition, the viability at 20 µM in series [2] was 93.2%. Moreover, the inhibition in series [3] worked out at 90.1%. The inhibition at 20 µg/mL in series [4] came out at 100%. Moreover, the viability at 20 ug/mL in series [5] is 96.7%.
For the compound `CC1=C(C)C(=O)O[C@@H]([C@](C)(O)[C@@]2(O)CC[C@]3(O)[C@@H]4CC=C5C=CCC(=O)[C@]5(C)[C@H]4CC[C@]23C)C1` [WITHACOAGULIN I], the negative logarithm of the IC50 (pIC50) in series [1] is 5.06; in series [6], 4.54. The viability at 20 µM in series [2] turned out to be 89.4%. The compound also displayed an inhibition in series [3] of 89.9%. Also, the inhibition at 20 µg/mL in series [4] amounted to 69.8%. Further, the viability at 20 ug/mL in series [5] was found to be 100%.
In the case of `CC1=C(CO)C(=O)O[C@@H]([C@](C)(O)[C@]2(O)CC[C@@]3(O)[C@@H]4CC=C5CC=CC(=O)[C@]5(C)[C@H]4CC[C@]23C)C1`, the pIC50 in series [1] was 5.80; in series [6], 5.16. Besides, the viability at 20 µM in series [2] stood at 88.6%. For the same compound, the inhibition in series [3] was determined as 90.1%. Also, the inhibition at 20 µg/mL in series [4] stood at 95.1%. For the same compound, the viability at 20 ug/mL in series [5] stood at 100%.
